According to ChEMBL document CHEMBL1156071, “Novel L-xylose derivatives as selective sodium-dependent glucose cotransporter 2 (SGLT2) inhibitors for the treatment of type 2 diabetes” (J Med Chem, 2009):

How the values were obtained:
[1] = molecular target: T1, Sodium/glucose cotransporter 2 (Mus musculus, UniProt Q923I7); experiment: Inhibition of mouse SGLT2-mediated [14C]alpha-methylglucopyranoside uptake by cell based assay
T1 sequence (Q923I7 whole entry): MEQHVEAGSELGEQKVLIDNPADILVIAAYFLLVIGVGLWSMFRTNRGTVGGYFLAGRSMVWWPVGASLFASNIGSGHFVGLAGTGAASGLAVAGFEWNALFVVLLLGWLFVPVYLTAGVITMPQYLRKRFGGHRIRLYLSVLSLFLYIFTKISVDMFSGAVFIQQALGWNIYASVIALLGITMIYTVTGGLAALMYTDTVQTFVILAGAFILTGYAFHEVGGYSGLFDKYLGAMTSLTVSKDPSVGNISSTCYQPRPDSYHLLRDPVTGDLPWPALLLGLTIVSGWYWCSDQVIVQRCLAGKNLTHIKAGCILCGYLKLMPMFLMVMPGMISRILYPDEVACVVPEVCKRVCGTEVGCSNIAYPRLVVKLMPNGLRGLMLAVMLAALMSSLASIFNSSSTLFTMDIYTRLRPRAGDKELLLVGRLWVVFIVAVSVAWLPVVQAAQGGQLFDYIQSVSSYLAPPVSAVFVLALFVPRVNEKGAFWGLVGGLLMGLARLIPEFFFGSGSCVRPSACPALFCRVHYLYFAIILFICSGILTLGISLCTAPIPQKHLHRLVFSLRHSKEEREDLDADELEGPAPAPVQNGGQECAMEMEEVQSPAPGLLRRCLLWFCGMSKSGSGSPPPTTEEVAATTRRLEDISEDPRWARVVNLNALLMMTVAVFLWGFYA

[2] = molecular target: T2, Sodium/glucose cotransporter 2 (Homo sapiens, UniProt P31639); experiment: Inhibition of human SGLT2 expressed in HEK293 cells assessed as inhibition of [14C]alpha-methylglucopyranoside uptake; assay type: cell-based
T2 sequence (P31639 whole entry): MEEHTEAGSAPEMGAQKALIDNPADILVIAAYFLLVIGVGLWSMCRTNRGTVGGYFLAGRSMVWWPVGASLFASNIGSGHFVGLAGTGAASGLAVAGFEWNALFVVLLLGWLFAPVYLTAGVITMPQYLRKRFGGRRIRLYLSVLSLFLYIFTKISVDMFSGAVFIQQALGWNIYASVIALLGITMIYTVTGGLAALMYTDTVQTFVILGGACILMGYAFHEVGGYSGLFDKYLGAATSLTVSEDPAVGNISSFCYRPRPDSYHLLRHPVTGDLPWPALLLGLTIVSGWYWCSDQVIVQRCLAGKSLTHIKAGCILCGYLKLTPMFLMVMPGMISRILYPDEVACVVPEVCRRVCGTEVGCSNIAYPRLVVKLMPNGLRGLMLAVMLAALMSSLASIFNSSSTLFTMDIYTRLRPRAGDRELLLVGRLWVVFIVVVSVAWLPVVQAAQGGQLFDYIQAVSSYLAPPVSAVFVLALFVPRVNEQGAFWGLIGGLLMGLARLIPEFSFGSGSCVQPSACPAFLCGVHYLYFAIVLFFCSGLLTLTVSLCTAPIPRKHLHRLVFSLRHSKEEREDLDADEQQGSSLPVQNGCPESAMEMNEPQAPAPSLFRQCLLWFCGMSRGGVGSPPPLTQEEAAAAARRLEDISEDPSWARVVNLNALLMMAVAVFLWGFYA
In short: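 Cells stably expressing human SGLT2 were used to measure sodium-coupled uptake of [14C]α-methylglucopyranoside, a metabolically stable SGLT-specific glucose analogue. Uptake was measured across increasing compound concentrations, and IC50 was derived from the inhibition of uptake.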

SMILES | IC50 [1] [nM] | IC50 [2] [nM]
COC1O[C@@H](c2ccc(Cl)c(Cc3ccc(OC(=S)N(C)C)cc3)c2)[C@H](O)[C@@H](O)[C@@H]1O (mixture of isomers) | 330 | 740
CCOc1ccc(Cc2cc([C@@H]3OC(OC)C[C@H](O)[C@H]3O)ccc2Cl)cc1 (mixture of isomers) | 14000 | > 30000
CCOc1ccc(Cc2cc([C@]3(C)OC(OC)[C@@H](O)[C@H](O)[C@H]3O)ccc2Cl)cc1 (mixture of isomers) | 220 | 590
CCOc1ccc(Cc2cc([C@@H]3OC(OC(C)C)[C@@H](O)[C@H](O)[C@H]3O)ccc2Cl)cc1 (mixture of isomers) | 190 | 420

Stronger by IC50 [1], values ahead:

IC50 [1] [nM] | IC50 [2] [nM] | SMILES
100 | 180 | COc1ccc(Sc2cc([C@@H]3OC(OC)[C@@H](O)[C@H](O)[C@H]3O)ccc2Cl)cc1 (mixture of isomers)
23 | 36 | CCOc1ccc(Cc2cc([C@@H]3OC(OCCO)[C@@H](O)[C@H](O)[C@H]3O)ccc2Cl)cc1 (mixture of isomers)
23 | 55 | CCOc1ccc(Cc2cc([C@@H]3OC(OC)[C@@H](O)[C@H](O)[C@H]3O)ccc2C)cc1 (mixture of isomers)
